According to PubChem BioAssay AID588818 (Broad Institute, 2011):

System: ldlA[mSR-BI] cells, [3H]cholesterol efflux to HDL
Assay: SR-BI cellular [3H]cholesterol release modulation – ldlA[mSR-BI] cells, powder samples, mechanism study for SR-BI HDL uptake inhibitor project, late-stage follow-up (AID 588818)
Details: at 1 µM; hits give low values
Summary of the method: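 Times: 24-h 1% FAF-BSA equilibration, 1-h compound preincubation, 2-h HDL exposure; Assay system: ldlA[mSR-BI] cells carrying a [3H]cholesterol label; Detection: liquid scintillation counting of [3H]cholesterol in medium and cells; Probe or stimulus: HDL as cholesterol acceptor, 100 µg/mL final.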

SMILES	cholesterol efflux relative to neutral control [%]
CCC(=O)N1CCc2cc(-c3csc(NC(=O)c4ccco4)n3)ccc21	11.5
COc1ccc(-c2nnn(CC(=O)N(C3CCCCC3)C(C)C(=O)NC3CCCC3)n2)cc1OC (stereo not given)	13.1
CCOC(=O)N1CCC(NC(=O)c2ccc3c(c2)N(Cc2ccc(F)cc2)CCS3)CC1	14.1
O=C(Nc1ccc(-c2nc3cc(NC(=O)c4ccc(NC(=O)c5cccc6ccccc56)cc4)ccc3[nH]2)cc1)c1ccc(NC(=O)c2cccc3ccccc23)cc1	10.3
O=C(Nc1ccc(-c2nc3cc(NC(=O)c4ccccc4[N+](=O)[O-])ccc3o2)cc1)c1ccccc1[N+](=O)[O-]	5.29
